Reference: PubChem BioAssay AID624038 (The Scripps Research Institute Molecular Screening Center, 2012)
The whole screen tested about 360,000 compounds, of which about 1,100 (0.31%) were called active. The entries come from a sample that favours actives as a whole. A number with no mark means an inactive call.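 How the source made its calls: active means activation above the run cutoff, the mean activation of all test compounds plus 3 SD (cut at about 18% in these data); inactive means the rest.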

target: Muscarinic acetylcholine receptor M5 (Homo sapiens) (UniProt P08912); experiment: human M5 muscarinic receptor positive allosteric modulators, primary screen, CHO-K1 cells, Fluo-8 calcium fluorescence (AID 624038); settings: CHO-K1 hM5, Fluo-8 calcium, ACh EC20 PAM; at 3 µM; hits give high values; 0% = ACh EC20, 100% = ACh EC100
Summary of the method: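 Test system: CHO-K1 hM5 cells / Doses: single-point, 3 µM nominal / Times: Post-acetylcholine fluorescence recording 140 s / Technique: Fluo-8 calcium fluorescence / Measure: Max/basal fluorescence ratio as % of EC20–EC100 ACh window / Benchmarks: low control EC20 acetylcholine (0%), high control EC100 acetylcholine (100%) / Replicates: one well per compound, no replicates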

Muscarinic acetylcholine receptor M5 (Homo sapiens), sequence (P08912 whole entry, looked up): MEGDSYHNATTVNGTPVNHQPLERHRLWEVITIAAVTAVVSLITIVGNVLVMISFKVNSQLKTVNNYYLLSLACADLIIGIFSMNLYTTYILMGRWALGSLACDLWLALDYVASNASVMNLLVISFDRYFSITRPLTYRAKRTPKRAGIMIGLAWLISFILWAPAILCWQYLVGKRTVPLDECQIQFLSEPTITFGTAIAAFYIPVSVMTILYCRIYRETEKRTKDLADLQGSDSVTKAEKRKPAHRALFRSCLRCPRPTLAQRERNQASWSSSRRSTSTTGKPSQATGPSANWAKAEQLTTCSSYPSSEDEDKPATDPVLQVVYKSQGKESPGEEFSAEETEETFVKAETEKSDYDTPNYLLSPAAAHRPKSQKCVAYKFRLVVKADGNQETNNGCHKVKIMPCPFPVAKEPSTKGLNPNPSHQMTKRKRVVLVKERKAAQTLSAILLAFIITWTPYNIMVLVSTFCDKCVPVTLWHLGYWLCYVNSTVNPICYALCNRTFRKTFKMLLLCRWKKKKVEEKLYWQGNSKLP

SMILES | activation
S=C(Nc1ccc(Br)cc1Cl)N1CCC2(CC1)OCCO2 | -0.18%
CC(=O)NC(c1ccccc1)c1nc(-c2cccc(C(C)C)c2)cs1 (stereo unspecified) | -1.15%
Cc1cc(C)cc(C(=O)N2CCN=C2SCc2ccc([N+](=O)[O-])cc2)c1 | -5.65%
Cc1c(Cl)cccc1NC(=O)CC1SC(=NCC2CCCO2)NC1=O (stereo unspecified) | -3.09%
O=C(Nc1ccc(Cl)cn1)Nc1cccs1 | 29.7% (active)
CN1CCC(=NNC(=O)CN(c2cccc(Cl)c2)S(C)(=O)=O)CC1 | 7.47%
C=CCN1C(=O)c2ccc(C(=O)N3CCC(C(=O)OCC)CC3)cc2C1=O | 44.4% (active)
Cc1c(C(=O)Nc2cccc(-c3nnc4n3CCCCC4)c2)oc2ccccc12 | -11.2%
CC(C)CN1CCNC(=O)C1CC(=O)N(C)CC1CCOCC1 (stereo unspecified) | 1.55%
CCCn1c(O)c(CN2CCCC(C)C2)c(C)c(C#N)c1=O (stereo unspecified) | -2.92%
C/C(=N\NC(=S)NC(C)C)c1ccc(C(C)(C)C)cc1 | 8.71%
CCN(CCn1cccn1)C(=O)CC1C(=O)NCCN1Cc1cccc(OC)c1OC (stereo unspecified) | -1.21%
CC(=O)Oc1ccc(-c2cccc(C(=O)N3CCCCC3)c2)cc1 | -3.42%
CC(C)Oc1ccc(CN2CCC(n3nccc3NC(=O)c3cccnc3)CC2)cc1 | 0.11%
O=S(=O)(NCCc1ccncc1)c1ccccc1 | 8.02%
CCCCNC(=O)c1ccccc1NC(=O)c1ccccc1N(C)S(C)(=O)=O | 21.6% (active)
Cc1ccc(NC(=O)Cn2cnc3c(OCc4ccccc4)ncnc32)cc1C | 1.1%
Cc1ccc(C(=O)OC2=CC(=O)CC(C)(C)C2)cc1 | 0.4%
Cc1cc(C)c2nc(N(CCN(C)C)C(=O)/C=C/c3cccs3)sc2c1 | 18.8% (active)
CC1(C(=O)NS(=O)(=O)c2ccc(Cl)cc2)CCN1C(=O)CC1CCCC1 (stereo unspecified) | 0.43%
COc1ccc(C(C(=O)NCC2CCCO2)N(C(=O)Cn2nnc3ccccc32)c2ccc(NC(C)=O)cc2)cc1OC (stereo unspecified) | 5.16%
Cc1ccc(S(=O)(=O)NNC(=O)/C=C/c2cccc(F)c2)cc1 | -0.46%
Cc1cc(C)n(-c2nnc(N3CCN(c4ccccc4)CC3)nn2)n1 | -0.36%
CCCC1=Nc2cc(C(=O)NCc3ccco3)ccc2Sc2ccccc21 | 19.8% (active)
Cc1nn(Cc2ccccc2)c(C)c1NS(=O)(=O)c1ccccc1 | -9.59%
COC(=O)CN(C(=S)Nc1ccc(Cl)cc1)C1CC(=O)N(c2ccc(OC)cc2)C1=O (stereo unspecified) | -18.4%
